INS promoter act: TRM-6 insulin promoter activation | TRM-6 cells, insulin promoter eGFP reporter, imaging; plate-scaled: unstimulated 0, stimulated control 100 | activation, % at 2 µM | 130,000 tested, 0.81% active | AID 1296;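 active = activation at 2 µM above a set limit, confirmed on inspection of the cell images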;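 also: share of cells whose green reporter signal exceeds an intensity cutoff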
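Test system: human fetal islet-derived TRM-6 cells with tamoxifen-inducible insulin promoter–eGFP reporter. Compound dosing: 2 µM final, single concentration. Incubation: tamoxifen pre-incubation 15 h overnight, then compound exposure 48 h at 37 °C. Signal: fixed-cell fluorescence microscopy, eGFP plus Hoechst.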
* marks the source's active call; other numbers are inactive results; [ ] = another dose, or the depositor's remark. This is one part of a sample in which hits are shown more often than they occur.

SMILES	INS promoter act
O=C(NC(=S)Nc1ccc(S(=O)(=O)Nc2nccs2)cc1)c1cccc(F)c1	-74
Cc1ccc(C)c2[nH]c(=O)c(C(c3nnnn3C(C)(C)C)N3CC=C(c4ccc(F)cc4)CC3)cc12 (centres undefined)	4
CC(C)C(NS(=O)(=O)c1cccs1)C(=O)NCCN1CCN(c2ccccc2)CC1 (centres undefined)	-6
COc1ccc2c(c1)C(=O)[C@@H](OC(=O)NCc1ccc3c(c1)OCO3)[C@H](c1ccc(OC)c(Br)c1)O2	0
COc1ccc(C(OCC2CO2)c2ccc(OC)cc2)cc1 (centres undefined)	-77
CC(=O)c1c(C)oc2c1C(=O)c1ccccc1C2=O	4
Cc1sc(N2C(=O)C3C4C=CC(C4)C3C2=O)c(C#N)c1C (centres undefined)	7
COc1cc(OC)c(OC)cc1CNc1cc(C)ccc1OC	9
C=CCSc1ncc(C#N)c(N)n1	8
Cn1c(=O)c2c(nc(SCC(=O)NCc3ccc4c(c3)OCO4)n2Cc2ccc(Cl)cc2)n(C)c1=O	-5
O=S(=O)(c1ccc(OCC(O)CN2CCN(c3ccccc3)CC2)cc1)N1CCOCC1 (centres undefined)	111
COc1ccc(OC)c(C(=O)c2ccccc2)c1	-81
COCCN(Cc1ccccc1)C(=S)Nc1ccc(OC(F)F)cc1	-7
CC(=O)c1ccc(N2CCN(C(=O)CCCn3c(=S)[nH]c4cc5c(cc4c3=O)OCO5)CC2)cc1	136*
O=C(CCCCCN1C(=O)CCC1=O)Nc1ccc2c(c1)OCO2	475*
O=C(COc1ccccc1)N1CCc2ccccc21	-2
Cc1ccc(CN2CCN(/N=C/C=C/c3ccccc3[N+](=O)[O-])CC2)cc1	-73
CCOc1cccc(OCCOc2ccccc2[N+](=O)[O-])c1	25
COc1ccc([N+](=O)[O-])cc1NC(=O)CSc1nc(C)c(C)c(C)n1	-3
CCCC1=C(C(=O)OCC)C(c2c(C)nn(-c3ccccc3)c2Cl)C(C#N)=C(N)O1 (centres undefined)	3
COCCNC(=O)CSc1nc2ccccc2c(=O)n1CCC(=O)N1CCN(c2ccccc2)CC1	0
COc1cc(C2CC(=O)Nc3c2c(=O)nc2c(C)cccn32)cc(OC)c1OC (centres undefined)	0
Cn1c(SCC(=O)C(C)(C)C)nnc1-c1ccncc1	0
O=C(/C=C\c1ccc2c(c1)OCO2)Nc1c2c(nn1-c1ccc(Cl)cc1)CSC2	-7
CCOC(=O)C1=C(CSc2nc(C)cc(C)c2C#N)OC(N)=C(C#N)C1c1ccccc1 (centres undefined)	3
SMILES	INS promoter act
NC(=S)Nn1c(-c2ccccc2)nc2ccccc2c1=O	3
CC(=O)Nc1c(C(=O)N2CCN(c3ccccn3)CC2)cnn1-c1ccc(C)cc1	-7
CSCC[C@H](NC(=O)CCn1nnc2ccccc2c1=O)C(=O)O	150*
CC(C(=O)NC1=NCCS1)N1C(=O)C2CC=CCC2C1=O (centres undefined)	121*
CCOC(=O)c1ccccc1NC(=O)Cn1cnc2c(cnn2-c2ccc(OC)cc2)c1=O	-75
CN1CCN(C(=O)CN(Cc2ccc(Cl)cc2)S(C)(=O)=O)CC1	579*
O=C(Nc1cc2c(oc1=O)CCCC2=O)c1cccc(Cl)c1	-7
O=C(NCc1ccccn1)C1CCN(S(=O)(=O)c2ccccc2)CC1	0
Cc1occc1-c1nnc(SCC(=O)NCCc2ccccc2)n1C(C)c1ccccc1 (centres undefined)	9
CCCn1c(SCC(=O)c2c(C)[nH]c(C)c2C(=O)OCC)nc2ccccc21	-3
O=C(CS(=O)CC(=O)N(CC(=O)NC1CCCC1)c1ccc2c(c1)OCCO2)Nc1ccc(F)cc1 (centres undefined)	-2
O=C1c2cccc3c(O)ccc(c23)C(=O)N1Cc1ccccc1	233*
O=C(NCCCN1CCOCC1)c1cc(-c2ccccc2)on1	32
COc1ccccc1NC(=O)CCc1nc(-c2cccs2)no1	83*
CCN1/C(=C/c2ccc3cc(C)cc(C)c3[n+]2CC)Sc2cc(C)ccc21	413*
O=C(CSc1nnc(-c2ccco2)n1-c1ccccc1)N1CCOCC1	3
Cc1csc(Sc2ccc(S(=O)(=O)N3CCCC3)cn2)n1	-8
COc1cccc(C2c3[nH]c4ccccc4c3CCN2C(=O)Cn2cncn2)c1OC (centres undefined)	-2
Cc1cc(=O)oc(C)c1C(=O)NCCCN1CCN(c2ccc(F)cc2)CC1	9
Cc1ccc(S(=O)(=O)N2CCN(C(=O)CN3CCOCC3)C2C(C)C)cc1 (centres undefined)	500*
Cc1ccc(S(=O)(=O)N2CCCC2C(=O)O)s1 (centres undefined)	10
COc1ccc(NC(=O)CC2C(=O)N(Cc3ccccc3)C(=S)N2CCN2CCOCC2)cc1 (centres undefined)	333*
O=C(CCS(=O)(=O)Cc1ccccc1)Nc1nc2c(s1)CCCC2	10
COc1ccc(-n2c(CNC(=O)c3cc(OC)c(OC)c(OC)c3)n[nH]c2=S)cc1	0
COc1cc(CCC(=O)Nc2cccc(S(=O)(=O)N(C)C)c2)cc(OC)c1OC	0
SMILES	INS promoter act
Cc1ccc(C(=O)Nc2ccc3c(c2)OCO3)cc1	5
O=C(CCc1nc2ccccc2c(=O)[nH]1)OCC(=O)c1ccc(C2CCCCC2)cc1	0
COc1ccc(CCCC(=O)Nc2ccccc2F)cc1	7
CCCCC(CC)CNC(=O)Cn1c(=S)[nH]c2ncccc2c1=O (centres undefined)	-9
CC1(C(=O)O)Oc2cccnc2NC1=O (centres undefined)	409*
COc1ccc(C(C)C)cc1S(=O)(=O)n1cnc(C)c1	-4
Cc1c(OCc2nn[nH]n2)ccc2c3c(c(=O)oc12)CCCC3	108
CCOC(=O)C1CCCN(C(=O)C2CCN(S(=O)(=O)CC)CC2)C1 (centres undefined)	3
C/C(CS(=O)(=O)c1ccccc1)=N\O	229*
COc1cccc(OC)c1C(=O)OCC(=O)NCC(C)C	0
C=C(C)CC(NCCc1ccccc1)c1ccco1 (centres undefined)	669*[fluoresces]
O=C(O)C1CCCN(S(=O)(=O)c2ccc3c(c2)OCCO3)C1 (centres undefined)	0
Cc1cccc(N2CCN(C(=O)CCCn3c(=S)[nH]c4cc5c(cc4c3=O)OCO5)CC2)c1C	0
CSc1ccc(/C=N/NC(=O)c2ccc(O)cc2)cc1	-6
COCCn1c(SCC(=O)Nc2ccc(Cl)cn2)nnc1-c1ccncc1	-7
Cc1ncc([N+](=O)[O-])n1CCOC(=O)NC(NCc1ccccc1)C(Cl)(Cl)Cl (centres undefined)	133*
COc1ccc(Cn2c(-c3ccc(OC)cc3)nc3ccccc32)cc1	9
COc1cccc(NC(=O)Cc2ccccc2)c1	-73
CCN(CC)c1ccc(NC(=O)Nc2ccc(C(C)=O)cc2)cc1	2
COc1ccccc1NC(=O)CSc1nnc(-c2ccncc2)o1	-7
Cc1ccccc1N1CC(C(=O)O)CC1=O (centres undefined)	-3
FC(F)(F)C(F)(F)c1nnc2ccc(-n3ccnc3)nn12	0
O=C(OCn1ncc(Cl)c(Cl)c1=O)c1ccc(F)cc1	243*
Cc1[nH]c(=O)[nH]c(=O)c1S(=O)(=O)N1CCC(C(=O)N2CCN(Cc3ccccc3)CC2)CC1	6
COc1cc(/C=C(\NC(C)=O)C(=O)Nc2cccc(O)c2)ccc1OC(C)=O	0
SMILES	INS promoter act
CC(C)c1ccc(CN2CC(C(=O)Nc3ccccc3)CC2=O)cc1 (centres undefined)	-75
COCCNC(=O)CCCC(=O)NCCOC	3
COc1ccc(-c2nnc(SCC(=O)Nc3ccccc3OC)o2)cc1	5
COc1ccc(S(=O)(=O)N(CC(=O)NC2CC2)c2ccc(C)cc2)cc1OC	0
C/C(=N\Nc1ccc(C(F)(F)F)cc1[N+](=O)[O-])C1CC1	7
Cc1ccc(C)c(NC2=C(Cl)C(=O)OC2OC(C)C)c1 (centres undefined)	-7
Nc1c(C(=O)Nc2nc3ccccc3s2)sc2nc(-c3cccs3)ccc12	196*

Screening results (PubChem)
